One block for each molecule: values may come before it. The source made the active and inactive calls. No cut-off for these calls is given here.
What was measured:
[1] = Neurotoxicity in human SH-SY5Y cells assessed as decrease in cell viability at 1.665 to 6.665 uM incubated for 3 days; format: toxicity, cell-based; conditions: 72 h, dose 1.665-6.665 µM, time 3 day
Procedure, shortened: (§1)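 SH-SY5Y cells were grown on poly-D-lysine in DMEM/F12 with 10% FBS and seeded at 15,000/well 36 h before dosing, with DMSO as vehicle. Viability was read by MTT: 2 h at 37 °C, then solubilization for 1 h and absorbance at 570. Data are triplicates from three separate experiments.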

[2] = system: NCI-H522; experiment: Cytotoxicity against human NCI-H522 cells assessed as reduction in cell survival at 1 to 5 uM incubated for 3 days in presence of 2-Bromo-N-(7-(hydroxyamino)-7-oxoheptyl)thiazole-4-carboxamide by methylene blue staining based analysis; format: functional; conditions: dose 1-5 µM, time 3.0 day
Procedure, shortened: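 Cells (5000/well, n = 3, DMEM with 10% serum, 37 °C, 5% CO2) were treated the day after plating and kept for three days. […] Survival was expressed relative to DMSO.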

[3] = system: NCI-H522; experiment: Cytotoxicity against human NCI-H522 cells assessed as reduction in cell survival at 1 to 5 uM incubated for 3 days in presence of ferroptosis inhibitor, liproxstatin-1 by methylene blue staining based analysis; format: functional; conditions: dose 1-5 µM, time 3.0 day
[4] = Cytotoxicity against human WI-38 cells assessed as reduction in cell survival incubated for 30 mins by methylene blue staining based analysis
[5] = system: NCI-H522; experiment: Induction of ferroptosis in human NCI-H522 cells assessed as viability at 20 uM incubated after 8 to 12 hrs by microscopic analysis; format: functional, cell-based; conditions: time lower 8.0 hrs, time upper […]
Procedure, shortened: (§2)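 Time-lapse imaging used NCI-H522 cells adhered overnight and equilibrated to 10% CO2, held in sealed flasks on a 37 °C stage. Frames were taken every 12 min, 300 in total, with a ×40 objective. For Kaplan–Meier curves, at least 100 cells were scored, with death counted per 1 h or 0.2 h interval.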

[6] = system: NCI-H522; experiment: Induction of ferroptosis in human NCI-H522 cells assessed as induction of lipid peroxidase accumulation at 10 uM incubated for 4 days in presence of Lipoxstatin-1 by C11-BODIPY-581/591 staining based flow cytometry analysis; format: functional, cell-based
[7] = system: HCT-116; experiment: Cytotoxicity against human HCT-116 cells assessed as reduction in cell viability incubated for 30 mins by methylene blue staining based analysis; conditions: HCT-116, 0.5 h
[8] = biological target: T1, Protein deacetylase HDAC6 (Homo sapiens, UniProt Q9UBN7); experiment: Inhibition of full length C-terminal FLAG-tagged human recombinant HDAC6 expressed inSf9 insect cells; set-up: species or system Sf9
T1 sequence (Q9UBN7 whole entry): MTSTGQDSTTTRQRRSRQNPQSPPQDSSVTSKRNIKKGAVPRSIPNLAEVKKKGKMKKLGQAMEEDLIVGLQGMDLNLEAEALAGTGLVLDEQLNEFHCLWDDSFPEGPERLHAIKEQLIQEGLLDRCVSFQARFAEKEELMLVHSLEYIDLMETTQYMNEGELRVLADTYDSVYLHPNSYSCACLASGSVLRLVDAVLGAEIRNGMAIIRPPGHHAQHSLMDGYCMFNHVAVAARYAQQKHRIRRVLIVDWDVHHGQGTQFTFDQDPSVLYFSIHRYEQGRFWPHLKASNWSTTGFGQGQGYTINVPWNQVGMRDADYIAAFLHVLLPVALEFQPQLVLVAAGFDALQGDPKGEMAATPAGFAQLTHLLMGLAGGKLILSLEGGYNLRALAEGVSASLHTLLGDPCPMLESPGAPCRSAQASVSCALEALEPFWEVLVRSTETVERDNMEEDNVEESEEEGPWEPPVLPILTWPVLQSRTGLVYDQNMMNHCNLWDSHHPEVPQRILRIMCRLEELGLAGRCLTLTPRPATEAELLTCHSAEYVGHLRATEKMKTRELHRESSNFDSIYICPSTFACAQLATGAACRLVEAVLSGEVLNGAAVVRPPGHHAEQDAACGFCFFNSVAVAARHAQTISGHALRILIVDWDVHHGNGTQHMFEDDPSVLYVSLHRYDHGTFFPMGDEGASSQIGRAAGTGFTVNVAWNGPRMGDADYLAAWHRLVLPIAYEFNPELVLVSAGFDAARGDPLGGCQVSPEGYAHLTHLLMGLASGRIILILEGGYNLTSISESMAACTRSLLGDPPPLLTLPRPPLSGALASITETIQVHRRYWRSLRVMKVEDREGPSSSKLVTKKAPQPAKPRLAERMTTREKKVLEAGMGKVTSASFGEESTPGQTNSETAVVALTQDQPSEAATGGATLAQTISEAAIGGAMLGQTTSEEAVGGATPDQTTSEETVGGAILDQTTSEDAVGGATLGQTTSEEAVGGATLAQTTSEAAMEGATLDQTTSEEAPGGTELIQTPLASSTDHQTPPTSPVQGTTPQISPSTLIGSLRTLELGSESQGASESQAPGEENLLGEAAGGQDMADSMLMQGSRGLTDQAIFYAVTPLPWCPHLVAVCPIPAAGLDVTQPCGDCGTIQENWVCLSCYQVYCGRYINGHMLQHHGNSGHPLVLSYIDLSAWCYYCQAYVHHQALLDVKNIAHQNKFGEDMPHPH

[9] = biological target: Histone deacetylase 4 (Homo sapiens, UniProt P56524); experiment: Inhibition of […] N-terminal GST/C-terminal his-tagged human recombinant HDAC4 (627 to 1084 residues) expressed in Sf9 insect cells
[10] = system: NCI-H522; experiment: Cytotoxicity against human NCI-H522 cells assessed as reduction in cell viability incubated for 30 mins by methylene blue staining based analysis; conditions: NCI-H522, 0.5 h
[11] = biological target: T2, Histone deacetylase 8 (Homo sapiens, UniProt Q9BY41); experiment: Inhibition of full length C-terminal his-tagged human recombinant HDAC8 expressed in Sf9 insect cells
T2 sequence (Q9BY41 whole entry): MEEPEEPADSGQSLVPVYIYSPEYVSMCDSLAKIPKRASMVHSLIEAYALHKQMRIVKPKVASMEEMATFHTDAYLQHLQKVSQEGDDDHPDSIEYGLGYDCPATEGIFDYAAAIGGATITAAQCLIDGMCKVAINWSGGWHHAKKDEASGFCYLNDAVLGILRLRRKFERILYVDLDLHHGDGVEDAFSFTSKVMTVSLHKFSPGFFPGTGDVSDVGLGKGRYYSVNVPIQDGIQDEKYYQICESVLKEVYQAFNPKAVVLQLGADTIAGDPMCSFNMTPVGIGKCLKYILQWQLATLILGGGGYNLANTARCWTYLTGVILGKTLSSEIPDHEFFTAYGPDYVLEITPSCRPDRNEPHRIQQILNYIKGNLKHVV

[12] = biological target: Histone deacetylase 1 (Homo sapiens, UniProt Q13547); experiment: Inhibition of full length his6/FLAG-tagged human recombinant HDAC1(1 to 482 residues) expressed in Sf9 insect cells
[13] = biological target: Histone deacetylase 3 (Homo sapiens, UniProt O15379); experiment: Inhibition of full length C-terminal his6/FLAG-tagged human recombinant HDAC3 ([…]) expressed in Sf9 insect cells
[14] = system: NCI-H522; experiment: Induction of ferroptosis in human NCI-H522 cells assessed as induction of lipid peroxidase accumulation at 10 uM incubated for 6 hrs by C11-BODIPY-581/591 staining based flow cytometry analysis; format: functional, cell-based
Procedure, shortened: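 NCI-H522 cells were plated overnight to about 70% density and treated at 10 μM. C11-BODIPY 581/591 (1 μM) was added at the time of treatment. After 6 h, cells were trypsinized, washed, resuspended in PBS with 2% FBS and analysed by flow cytometry, 20 × 10³ cells per sample.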

[15] = Neurotoxicity in human SH-SY5Y cells assessed as decrease in cell viability at 2.32 uM incubated for 3 days; format: toxicity, cell-based; conditions: 72 h, time 3 day; procedure, shortened: as §1
[16] = system: EKVX; experiment: Cytotoxicity against human EKVX cells assessed as cell growth inhibition incubated for 24 hrs by MTT assay; format: functional, cell-based
Procedure, shortened: (§3)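 Run within the NCI-60 DTP screen: a single-dose test at 10 μM across about sixty human tumour lines, read as Growth % and mean inhibition. Selected compounds then went to a five-dose assay to derive GI50. Both were single experiments without replicates.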

[17] = system: NCI-H322M; experiment: Cytotoxicity against human NCI-H322M cells assessed as cell growth inhibition incubated for 24 hrs by MTT assay; format: functional, cell-based; procedure, shortened: as §3
[18] = system: NCI-H522; experiment: Induction of ferroptosis in human NCI-H522 cells assessed as viability at 5 uM incubated at 0.2 to 10.2 hrs by microscopic analysis; format: functional, cell-based; conditions: time 0.2-10.2 hrs; procedure, shortened: as §2
[19] = system: NCI-H226; experiment: Cytotoxicity against human NCI-H226 cells assessed as cell growth inhibition incubated for 24 hrs by MTT assay; format: functional, cell-based
[20] = system: NCI-H522; experiment: Cytotoxicity against human NCI-H522 cells assessed as cell growth inhibition incubated for 24 hrs by MTT assay; format: functional, cell-based
[21] = system: Panel NCI-60 (60 carcinoma cell lines); experiment: Cytotoxicity against human NCI-60 cells assessed as cell growth inhibition incubated for 24 hrs by MTT assay; format: functional, cell-based; procedure, shortened: as §3
[22] = system: NCI-H460; experiment: Cytotoxicity against human NCI-H460 cells assessed as cell growth inhibition incubated for 24 hrs by MTT assay; format: functional, cell-based
[23] = system: NCI-H522; experiment: Induction of cell cycle arrest in human NCI-H522 cells assessed as accumulation at G1 phase 5 uM incubated for 24 to 72 hrs by PI staining based flow cytometric analysis; format: functional; conditions: time lower […], time upper […]
[24] = system: NCI-H522; experiment: Induction of cell cycle arrest in human NCI-H522 cells assessed as accumulation at S phase 5 uM incubated for 24 to 72 hrs by PI staining based flow cytometric analysis; format: functional; conditions: time lower […], time upper […]
[25] = system: K562; experiment: Cytotoxicity against human K562 cells assessed as cell growth inhibition incubated for 24 hrs by MTT assay; format: functional, cell-based
[26] = system: NCI-H522; experiment: Induction of cell cycle arrest in human NCI-H522 cells assessed as accumulation at G2/M phase 5 uM incubated for 24 to 72 hrs by PI staining based flow cytometric analysis; format: functional; conditions: time lower […], time upper […]
[27] = system: MOLT-4; experiment: Cytotoxicity against human MOLT-4 cells assessed as cell growth inhibition incubated for 24 hrs by MTT assay; format: functional, cell-based
[28] = biological target: Histone deacetylase 2 (Homo sapiens, UniProt Q92769)
[29] = system: HL-60; experiment: Cytotoxicity against human HL-60 cells assessed as cell growth inhibition incubated for 24 hrs by MTT assay; format: functional, cell-based
[30] = system: HOP-62; experiment: Cytotoxicity against human HOP-62 cells assessed as cell growth inhibition incubated for 24 hrs by MTT assay; format: functional, cell-based
[31] = system: SF-539; experiment: Cytotoxicity against human SF-539 cells assessed as cell growth inhibition incubated for 24 hrs by MTT assay; conditions: SF-539, 24 h
[32] = system: HOP-92; experiment: Cytotoxicity against human HOP-92 cells assessed as cell growth inhibition incubated for 24 hrs by MTT assay; format: functional, cell-based; procedure, shortened: as §3
[33] = system: NCI-H23; experiment: Cytotoxicity against human NCI-H23 cells assessed as cell growth inhibition at 10 uM incubated for 24 hrs by MTT assay; conditions: NCI-H23, 24 h
[34] = system: RPMI-8226; experiment: Cytotoxicity against human RPMI-8226 cells assessed as cell growth inhibition incubated for 24 hrs by MTT assay; conditions: RPMI-8226, 24 h
[35] = system: SR; experiment: Cytotoxicity against human SR cells assessed as cell growth inhibition incubated for 24 hrs by MTT assay; format: functional, cell-based
[36] = system: A549; experiment: Cytotoxicity against human A549 cells assessed as cell growth inhibition incubated for 24 hrs by MTT assay; format: functional, cell-based

Chain of Histone deacetylase 3 (O15379 whole entry): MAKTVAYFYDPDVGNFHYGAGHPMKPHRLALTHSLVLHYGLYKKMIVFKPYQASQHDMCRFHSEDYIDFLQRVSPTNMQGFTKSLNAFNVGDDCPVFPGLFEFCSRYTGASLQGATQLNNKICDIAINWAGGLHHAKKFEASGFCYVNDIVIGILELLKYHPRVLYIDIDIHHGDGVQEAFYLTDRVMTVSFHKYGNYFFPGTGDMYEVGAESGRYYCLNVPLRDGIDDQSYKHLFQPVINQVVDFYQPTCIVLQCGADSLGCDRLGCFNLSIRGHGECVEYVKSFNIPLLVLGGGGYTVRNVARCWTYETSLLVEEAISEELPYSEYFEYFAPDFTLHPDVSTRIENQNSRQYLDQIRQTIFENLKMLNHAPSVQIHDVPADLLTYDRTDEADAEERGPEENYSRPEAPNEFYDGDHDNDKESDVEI
Chain of Histone deacetylase 1 (Q13547 whole entry, the tested form may be a part): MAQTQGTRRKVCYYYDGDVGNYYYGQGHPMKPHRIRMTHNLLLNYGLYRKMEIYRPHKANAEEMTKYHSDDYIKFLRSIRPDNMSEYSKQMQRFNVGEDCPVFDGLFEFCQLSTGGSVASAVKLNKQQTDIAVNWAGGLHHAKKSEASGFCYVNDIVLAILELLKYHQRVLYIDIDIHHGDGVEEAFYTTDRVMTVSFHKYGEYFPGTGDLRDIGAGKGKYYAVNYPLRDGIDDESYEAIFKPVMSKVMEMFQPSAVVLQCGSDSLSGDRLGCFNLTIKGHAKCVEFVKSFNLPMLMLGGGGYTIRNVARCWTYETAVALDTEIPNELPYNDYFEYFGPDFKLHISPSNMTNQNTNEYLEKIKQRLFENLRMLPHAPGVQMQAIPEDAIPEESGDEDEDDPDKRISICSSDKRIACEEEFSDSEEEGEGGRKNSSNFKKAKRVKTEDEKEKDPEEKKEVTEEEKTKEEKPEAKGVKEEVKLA
Chain of Histone deacetylase 2 (Q92769 whole entry): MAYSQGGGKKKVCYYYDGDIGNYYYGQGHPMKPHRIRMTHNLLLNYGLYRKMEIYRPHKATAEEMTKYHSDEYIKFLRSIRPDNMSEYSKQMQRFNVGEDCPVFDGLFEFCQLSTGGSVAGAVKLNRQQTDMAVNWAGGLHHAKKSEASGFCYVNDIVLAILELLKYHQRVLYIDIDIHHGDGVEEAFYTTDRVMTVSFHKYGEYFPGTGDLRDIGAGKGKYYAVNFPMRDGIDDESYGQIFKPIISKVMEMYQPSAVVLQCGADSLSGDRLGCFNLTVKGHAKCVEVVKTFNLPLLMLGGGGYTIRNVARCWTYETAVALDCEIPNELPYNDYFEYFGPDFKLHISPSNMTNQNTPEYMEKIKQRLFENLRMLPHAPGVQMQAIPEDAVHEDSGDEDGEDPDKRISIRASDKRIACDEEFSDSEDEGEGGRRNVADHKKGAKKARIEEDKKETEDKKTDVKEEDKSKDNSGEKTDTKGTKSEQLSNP
Chain of Histone deacetylase 4 (P56524 whole entry, the tested form may be a part): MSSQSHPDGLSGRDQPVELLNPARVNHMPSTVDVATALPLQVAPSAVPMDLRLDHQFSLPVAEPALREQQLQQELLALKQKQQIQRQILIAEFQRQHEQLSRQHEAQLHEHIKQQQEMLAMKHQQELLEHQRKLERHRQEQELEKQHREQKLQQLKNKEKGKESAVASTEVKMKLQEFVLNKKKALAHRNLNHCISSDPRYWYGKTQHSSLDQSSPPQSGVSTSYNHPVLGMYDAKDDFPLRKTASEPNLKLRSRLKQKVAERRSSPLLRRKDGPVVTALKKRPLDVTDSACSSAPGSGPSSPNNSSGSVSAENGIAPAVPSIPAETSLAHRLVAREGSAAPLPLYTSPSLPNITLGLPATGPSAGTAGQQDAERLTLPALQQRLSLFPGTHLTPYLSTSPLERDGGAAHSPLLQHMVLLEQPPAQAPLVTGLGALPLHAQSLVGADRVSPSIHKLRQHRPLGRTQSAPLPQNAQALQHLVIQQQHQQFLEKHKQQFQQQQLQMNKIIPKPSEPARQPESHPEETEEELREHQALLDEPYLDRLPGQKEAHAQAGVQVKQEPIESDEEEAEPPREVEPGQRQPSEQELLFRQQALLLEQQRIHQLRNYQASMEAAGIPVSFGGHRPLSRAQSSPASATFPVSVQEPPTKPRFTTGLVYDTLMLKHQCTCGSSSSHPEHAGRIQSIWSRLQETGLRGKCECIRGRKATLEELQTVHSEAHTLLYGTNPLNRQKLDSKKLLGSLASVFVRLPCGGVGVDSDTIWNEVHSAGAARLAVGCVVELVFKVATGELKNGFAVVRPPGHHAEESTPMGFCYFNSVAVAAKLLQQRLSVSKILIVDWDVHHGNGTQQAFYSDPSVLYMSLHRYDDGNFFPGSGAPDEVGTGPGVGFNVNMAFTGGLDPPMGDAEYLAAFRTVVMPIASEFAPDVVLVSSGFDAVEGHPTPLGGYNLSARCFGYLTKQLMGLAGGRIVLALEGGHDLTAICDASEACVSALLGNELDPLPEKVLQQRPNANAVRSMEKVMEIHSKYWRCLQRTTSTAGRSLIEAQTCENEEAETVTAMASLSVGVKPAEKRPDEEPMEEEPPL

SMILES: C#Cc1nc(C(=O)NCCCCCCC(=O)OC)cs1
- Activity [1]: Toxic
- Activity [2]: Active
- Activity [3]: Active

SMILES: C#Cc1nc(C2=C(C)[C@@H](O)CC2)cs1
- IC50 at 30 min [4]: 15100 nM
- Activity [5]: Active
- Activity [6]: Active

- IC50 [8]: 10 nM
- IC50 [9]: 8600 nM
- IC50 [11]: 270 nM
- IC50 [12]: 72 nM
- IC50 [13]: 91 nM
SMILES: C#Cc1nc(/C=C/CCCCCC(=O)NO)cs1
- IC50 [7]: 4960 nM
- IC50 [10]: 1590 nM

SMILES: O=C(CCCCC/C=C\c1csc(Br)n1)NO
- Activity [3]: Active

SMILES: C#Cc1nc(/C=C\CCCCCC(=O)OCC)cs1
- Activity [3]: Active

SMILES: C#Cc1nc(C(=O)NCCCCCCC(=O)NO)cs1
- Activity [14]: Active
- Activity [15]: Non-Toxic
- Activity [16]: Active
- Activity [17]: Active
- Activity [18]: Active
- Activity [19]: Active
- IC50 at 30 min [4]: 8370 nM
- Activity [20]: Active
- Activity [21]: Active
- Activity [22]: Active
- Activity [23]: Active
- Activity [24]: Active
- Activity [25]: Active
- Activity [26]: Active
- Activity [27]: Active
- IC50 [28]: 93 nM
- IC50 [8]: 1 nM
- Activity [29]: Active
- Activity [30]: Active
- GI50 [31]: 1000 nM
- Activity [32]: Active
- IC50 [11]: 320 nM
- Activity [3]: Active
- GI50 [33]: 780 nM
- IC50 [12]: 67 nM
- GI50 [34]: 350 nM
- Activity [35]: Active
- IC50 [13]: 50 nM
- Activity [36]: Active

Source: ChEMBL document CHEMBL5096224, “First-in-Class Dual Mechanism Ferroptosis-HDAC Inhibitor Hybrids” (J Med Chem, 2022)
